A short description of assay [1]: Inhibition of His-tagged full-length Hsp90 (unknown origin)/GST-tagged Cdc37M (unknown origin) interaction after 1 hr by HTRF assay. On the set-up: species or system Homo sapiens. Summed up: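 TR-FRET in PBS containing 400 mM KF, pH 7.3. His-tagged full-length Hsp90 and GST-Cdc37M, each 250 nM final, incubated with compound for 1 h at 37 °C. Anti-GST-Cryptate and anti-6His-XL665 then added for a further 0.5 h at 37 °C. Excitation 320 nm, emission 665/620 nm, reported as ratio ×10,000. Negative and blank controls run in each assay.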
Background: TR-FRET usually uses a lanthanide donor and a delayed reading to cut background.

For a further assay, the system named is A549. As to the kind of experiment: Antiproliferative activity against human A549 cells after 48 hrs by MTT assay. Format: functional, cell-based. The following applies: A549, 48 h. Summed up: (§1)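 Cells in log phase seeded at about 1.0 × 10^5 cells/mL in 96-well plates, left 12 h at 37 °C, 5% CO2. Compounds dissolved in DMSO, added at 2.5, 5, 10, 20 and 50 µM, 48 h exposure. Absorbance read at 570/630 nm dual wavelength. Survival expressed relative to negative control. IC50 by Bliss method (n = 5), tests done in triplicate.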
On the technique in general: Tetrazolium dyes change colour on reduction, which living cells bring about.

For a further assay, the system named is HepG2. As to the kind of experiment: Antiproliferative activity against human HepG2 cells after 48 hrs by MTT assay. Format: functional, cell-based. The settings on record: HepG2, 48 h. Summed up: as §1
The test system of another assay is HCT-116. As to the kind of experiment: Antiproliferative activity against human HCT116 cells after 48 hrs by MTT assay. Type of assay: functional, cell-based. The settings on record: HCT-116, 48 h. The method, boiled down:
as §1

Another assay concerns MCF7. Kind of assay: Antiproliferative activity against human MCF7 cells after 48 hrs by MTT assay. Type of assay: functional, cell-based. The following applies: MCF7, 48 h. The method, boiled down: as §1

Some results are limits rather than exact numbers.

One may read the IC50 as the concentration that gives 50% inhibition. Read a high IC50 as a need for much substance. As to `Cc1cccc2sc(NC(=O)[C@@]3(C)CC[C@]4(C)CC[C@]5(C)C(=CC(=O)[C@@H]6[C@@]7(C)CC[C@H](O)C(C)(C)[C@@H]7CC[C@]65C)[C@@H]4C3)nc12`, the 50% inhibitory concentration (IC50) (in assay [1]; in the assay on A549; in the assay on HepG2; with HCT-116; in the assay on MCF7) was above 100 µM each time.

Regarding `CCOC(=O)[C@@]1(C)CC[C@]2(C)CC[C@]3(C)C(=CC(=O)[C@@H]4[C@@]5(C)CC[C@H](OC(=O)CCC(=O)Nc6nc7ccc(C)cc7s6)C(C)(C)[C@@H]5CC[C@]43C)[C@@H]2C1`, the IC50 in assay [1] came to 14.9 µM; in the assay with A549, 19.1 µM; in the assay with HepG2, 27.5 µM; in the assay with HCT-116, 23.6 µM; in the assay with MCF7, 22.5 µM.

For `CC1(C)[C@@H](O)CC[C@]2(C)[C@H]3C(=O)C=C4[C@@H]5C[C@@](C)(C(=O)Nc6nc7c(Br)cccc7s6)CC[C@]5(C)CC[C@@]4(C)[C@]3(C)CC[C@@H]12`, the half-maximal inhibitory concentration (IC50) (in assay [1]; with A549; in the assay with HepG2; in the assay on HCT-116; with MCF7) was above 100 µM in each case.

As for `CC(=O)O[C@H]1CC[C@]2(C)[C@H]3C(=O)C=C4[C@@H]5C[C@@](C)(C(=O)Nc6nc7c(Br)cccc7s6)CC[C@]5(C)CC[C@@]4(C)[C@]3(C)CC[C@H]2C1(C)C`, the IC50 (in assay [1]; with A549; in the assay with HepG2; in the assay on HCT-116; in the assay on MCF7) was above 100 µM in each case.

Consider `CCOC(=O)[C@@]1(C)CC[C@]2(C)CC[C@]3(C)C(=CC(=O)[C@@H]4[C@@]5(C)CC[C@H](OC(=O)CCC(=O)Nc6nc7c(OC)cccc7s6)C(C)(C)[C@@H]5CC[C@]43C)[C@@H]2C1`, for which the IC50 in assay [1] amounted to 10.4 µM; in the assay with A549, 16.4 µM; with HepG2, 21.9 µM; in the assay on HCT-116 it was 23.1 µM; in the assay with MCF7 it was 20.1 µM.

For `CC1=C(O)C(=O)C=C2C1=CC=C1[C@@]2(C)CC[C@@]2(C)[C@@H]3C[C@](C)(C(=O)O)CC[C@]3(C)CC[C@]12C` [CELASTROL], the IC50 in assay [1] is 6.22 µM; with A549, 6.59 µM; with HepG2, 6.17 µM; with HCT-116, 5.26 µM; in the assay with MCF7, 6.84 µM.

Regarding `CCOC(=O)[C@@]1(C)CC[C@]2(C)CC[C@]3(C)C(=CC(=O)[C@@H]4[C@@]5(C)CC[C@H](OC(=O)CCC(=O)Nc6nc7c(Br)cccc7s6)C(C)(C)[C@@H]5CC[C@]43C)[C@@H]2C1`, the IC50 in assay [1] is 15.3 µM; with A549, 20.7 µM; with HepG2, 29.9 µM; in the assay on HCT-116, 26.8 µM; in the assay with MCF7, 24.4 µM.

As to `CCOC(=O)[C@@]1(C)CC[C@]2(C)CC[C@]3(C)C(=CC(=O)[C@@H]4[C@@]5(C)CC[C@H](OC(=O)CCC(=O)Nc6nc7c(C)cccc7s6)C(C)(C)[C@@H]5CC[C@]43C)[C@@H]2C1`, the IC50 in assay [1] worked out at 21.9 µM; in the assay with A549 it was 22.8 µM; with HepG2, 31.8 µM; with HCT-116, 26.3 µM; with MCF7, 26.5 µM.

`CC1(C)[C@@H](O)CC[C@]2(C)[C@H]3C(=O)C=C4[C@@H]5C[C@@](C)(C(=O)O)CC[C@]5(C)CC[C@@]4(C)[C@]3(C)CC[C@@H]12` [ENOXOLONE]: the IC50 was 78.4 µM in assay [1]; 84.2 µM in the assay with A549; 94.5 µM in the assay on HepG2; 91.2 µM with HCT-116; 74.8 µM in the assay with MCF7.

As to `CC1(C)[C@@H](O)CC[C@]2(C)[C@H]3C(=O)C=C4[C@@H]5C[C@@](C)(C(=O)Nc6nc7ccc(Br)cc7s6)CC[C@]5(C)CC[C@@]4(C)[C@]3(C)CC[C@@H]12`, the IC50 in assay [1] was 41.3 µM; with A549 it was 33.4 µM; in the assay on HepG2, 39.5 µM; in the assay on HCT-116, 37.4 µM; in the assay with MCF7, 33.8 µM.

For `CC(=O)O[C@H]1CC[C@]2(C)[C@H]3C(=O)C=C4[C@@H]5C[C@@](C)(C(=O)Nc6nc7ccc(Br)cc7s6)CC[C@]5(C)CC[C@@]4(C)[C@]3(C)CC[C@H]2C1(C)C`, the concentration for half-maximal inhibition (IC50) in assay [1] was 81.9 µM; in the assay with A549, 69.7 µM; with HepG2, 86 µM; in the assay on HCT-116 it was 76.8 µM; in the assay with MCF7, 78.1 µM.

In the case of `CC1(C)[C@@H](O)CC[C@]2(C)[C@H]3C(=O)C=C4[C@@H]5C[C@@](C)(C(=O)Nc6nc7c(F)cccc7s6)CC[C@]5(C)CC[C@@]4(C)[C@]3(C)CC[C@@H]12`, the 50% inhibitory concentration (IC50) in assay [1] was 45.7 µM; in the assay on A549, 36.5 µM; with HepG2 it was 45.6 µM; in the assay with HCT-116, 42.5 µM; in the assay with MCF7, 41.2 µM.

In the case of `CC(=O)O[C@H]1CC[C@]2(C)[C@H]3C(=O)C=C4[C@@H]5C[C@@](C)(C(=O)Nc6nc7c(C)cccc7s6)CC[C@]5(C)CC[C@@]4(C)[C@]3(C)CC[C@H]2C1(C)C`, the IC50 (in assay [1]; in the assay with A549; in the assay with HepG2; in the assay on HCT-116; in the assay with MCF7) was above 100 µM in each case.

As to `COc1cccc2sc(NC(=O)[C@@]3(C)CC[C@]4(C)CC[C@]5(C)C(=CC(=O)[C@@H]6[C@@]7(C)CC[C@H](OC(C)=O)C(C)(C)[C@@H]7CC[C@]65C)[C@@H]4C3)nc12`, the IC50 (in assay [1]; in the assay on A549; in the assay on HepG2; in the assay with HCT-116; in the assay with MCF7) was above 100 µM throughout.

With `COc1ccc2nc(NC(=O)[C@@]3(C)CC[C@]4(C)CC[C@]5(C)C(=CC(=O)[C@@H]6[C@@]7(C)CC[C@H](OC(C)=O)C(C)(C)[C@@H]7CC[C@]65C)[C@@H]4C3)sc2c1`, the IC50 in assay [1] is 90.1 µM; in the assay with A549 it was 75.5 µM; in the assay on HepG2, 85.6 µM; in the assay with HCT-116, above 100 µM; in the assay on MCF7, 81.2 µM.

Consider `O=c1[nH]cc(F)c(=O)[nH]1` [FLUOROURACIL], for which the 50% inhibitory concentration (IC50) was found to be 19.5 µM in the assay with A549, 23.6 µM in the assay on HepG2, 17.2 µM with HCT-116 and 15.8 µM with MCF7.

For the compound `CCOC(=O)[C@@]1(C)CC[C@]2(C)CC[C@]3(C)C(=CC(=O)[C@@H]4[C@@]5(C)CC[C@H](OC(=O)CCC(=O)Nc6nc7ccc(OC)cc7s6)C(C)(C)[C@@H]5CC[C@]43C)[C@@H]2C1`, the half-inhibitory concentration (IC50) in assay [1] worked out at 8.24 µM; with A549, 15.5 µM; with HepG2, 20.4 µM; in the assay with HCT-116, 21.3 µM; in the assay on MCF7, 18.5 µM.

On to `CC(=O)O[C@H]1CC[C@]2(C)[C@H]3C(=O)C=C4[C@@H]5C[C@@](C)(C(=O)Nc6nc7c(F)cccc7s6)CC[C@]5(C)CC[C@@]4(C)[C@]3(C)CC[C@H]2C1(C)C`, for which the IC50 (in assay [1]; in the assay on A549; in the assay on HepG2; with HCT-116; in the assay with MCF7) was above 100 µM in each case.

With `Cc1ccc2nc(NC(=O)[C@@]3(C)CC[C@]4(C)CC[C@]5(C)C(=CC(=O)[C@@H]6[C@@]7(C)CC[C@H](O)C(C)(C)[C@@H]7CC[C@]65C)[C@@H]4C3)sc2c1`, the 50% inhibitory concentration (IC50) in assay [1] is 83.2 µM; in the assay with A549, 22.4 µM; in the assay on HepG2 it was 27.6 µM; in the assay with HCT-116, 18.7 µM; in the assay with MCF7 it was 23.2 µM.

Take `CC(=O)O[C@H]1CC[C@]2(C)[C@H]3C(=O)C=C4[C@@H]5C[C@@](C)(C(=O)Nc6nc7ccccc7s6)CC[C@]5(C)CC[C@@]4(C)[C@]3(C)CC[C@H]2C1(C)C`: the IC50 (in assay [1]; with A549; with HepG2; in the assay on HCT-116; in the assay with MCF7) was above 100 µM in each case.

Turning to `CC1(C)[C@@H](O)CC[C@]2(C)[C@H]3C(=O)C=C4[C@@H]5C[C@@](C)(C(=O)Nc6nc7c(Cl)cccc7s6)CC[C@]5(C)CC[C@@]4(C)[C@]3(C)CC[C@@H]12`, the half-maximal inhibitory concentration (IC50) is 65.6 µM in assay [1]; 75.4 µM in the assay with A549; 69.6 µM in the assay on HepG2; above 100 µM in the assay with HCT-116; 71.2 µM with MCF7.

Turning to `CC(=O)O[C@H]1CC[C@]2(C)[C@H]3C(=O)C=C4[C@@H]5C[C@@](C)(C(=O)Nc6nc7ccc(C)cc7s6)CC[C@]5(C)CC[C@@]4(C)[C@]3(C)CC[C@H]2C1(C)C`, the concentration for half-maximal inhibition (IC50) (in assay [1]; in the assay with A549; in the assay with HepG2; with HCT-116; with MCF7) was above 100 µM in each case.

On to `CC(=O)O[C@H]1CC[C@]2(C)[C@H]3C(=O)C=C4[C@@H]5C[C@@](C)(C(=O)Nc6nc7c(Cl)cccc7s6)CC[C@]5(C)CC[C@@]4(C)[C@]3(C)CC[C@H]2C1(C)C`, for which the half-maximal inhibitory concentration (IC50) (in assay [1]; in the assay on A549; with HepG2; in the assay with HCT-116; in the assay with MCF7) was above 100 µM in each case.

In the case of `CC(=O)O[C@H]1CC[C@]2(C)[C@H]3C(=O)C=C4[C@@H]5C[C@@](C)(C(=O)Nc6nc7ccc(Cl)cc7s6)CC[C@]5(C)CC[C@@]4(C)[C@]3(C)CC[C@H]2C1(C)C`, the 50% inhibitory concentration (IC50) in assay [1] worked out at 77.6 µM; with A549, 62.6 µM; with HepG2, 73.1 µM; in the assay with HCT-116 it was 68.5 µM; in the assay with MCF7, 66.7 µM.

For the origin of these results see ChEMBL document CHEMBL4219101, “Discovery of 18β-glycyrrhetinic acid conjugated aminobenzothiazole derivatives as Hsp90-Cdc37 interaction disruptors that inhibit cell migration and reverse drug resistance” (Bioorg Med Chem, 2018).
